Test results published in ChEMBL document CHEMBL4014347, “Targeting Mycolic Acid Transport by Indole-2-carboxamides for the Treatment of Mycobacterium abscessus Infections” (J Med Chem, 2017).
≈ marks a conversion by molar mass, not a printed value. Calls of active or inactive are those of the source. No cut-off for these calls is given here.

What was measured:
[1] = tested on: Vero; test: Cytotoxicity against African green monkey Vero cells; format: cell-based; conditions: Chlorocebus sabaeus
[2] = tested on: Mycobacteroides abscessus; test: Antibacterial activity against CF patient derived Mycobacterium abscessus subsp. abscessus isolate 2524 rough variant after 3 to 5 days by two fold serial dilution method; format: functional
Method in brief: (§1)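 Broth microdilution in cation-adjusted Mueller−Hinton broth per CLSI; inoculum 5 × 10^6 CFU/mL of exponential-phase bacteria; two-fold serial dilutions, solvent-only wells as control; 30 °C for 3−5 days; MIC read visually and confirmed by absorbance at 560 nm; triplicate on three independent occasions.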

[3] = tested on: Mycobacteroides abscessus; test: Antibacterial activity against CF patient derived Mycobacterium abscessus subsp. abscessus isolate 2648 rough variant after 3 to 5 days by two fold serial dilution method; format: functional; method in brief: as §1
[4] = tested on: Mycobacteroides abscessus; test: Antibacterial activity against non CF patient derived Mycobacterium abscessus subsp. abscessus isolate 3022 rough variant after 3 to 5 days by two fold serial dilution method; format: functional; method in brief: as §1
[5] = tested on: Mycobacteroides abscessus; test: Antibacterial activity against CF patient derived Mycobacterium abscessus subsp. abscessus smooth variant after 3 to 5 days by two fold serial dilution method; format: functional; method in brief: as §1
[6] = tested on: Mycobacteroides abscessus; test: Antibacterial activity against CF patient derived Mycobacterium abscessus subsp. massiliense isolate 210 rough variant after 3 to 5 days by two fold serial dilution method; format: functional; method in brief: as §1
[7] = Antibacterial activity against CF patient derived Mycobacterium abscessus subsp. bolletii isolate 108 rough variant after 3 to 5 days by two fold serial dilution method; format: functional; conditions: Mycobacteroides abscessus; method in brief: as §1
[8] = Antibacterial activity against non CF patient derived Mycobacterium abscessus subsp. bolletii isolate 17 smooth variant after 3 to 5 days by two fold serial dilution method; format: functional; conditions: Mycobacteroides abscessus; method in brief: as §1
[9] = tested on: Mycobacteroides abscessus; test: Antibacterial activity against Mycobacterium abscessus CIP104536 smooth variant infected in PMA activated THP-1 macrophages assessed as reduction in viable colony forming unit at 3 ug/ml measured upto 4 days post treatment; format: functional
Method in brief: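 THP-1 cells in RPMI with 10% FBS, differentiated with 20 ng/mL PMA for 48 h at 37 °C; infected at MOI 1:2 for 2 h under 5% CO2; washed, 200 μg/mL amikacin for 1 h, washed; drug medium renewed daily; lysed in 1% Triton X100 at 0, 48, 96 h and plated for CFU; triplicates, two independent experiments.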

[10] = tested on: Mycobacteroides abscessus; test: Antibacterial activity against Mycobacterium abscessus CIP104536 smooth variant harboring pMV261 MAB_4508 wild type at 0.5 to 1 ug/ml after 3 days; format: functional
Method in brief: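 M. abscessus overexpressing wild-type or A309P MAB_4508 from pMV261 plated on 7H10 agar with 10% OADC containing drug; plates incubated at 30 °C for 3 days before growth inspection.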

[11] = tested on: Mycobacteroides abscessus; test: Inhibition of MmpL3 A309P mutant in Mycobacterium abscessus CIP104536 smooth variant harboring pMV261 MAB_4508_A309P mutant assessed as reduction in trehalose monomycolate transport at 6.2 ug/ml preincubated for 1 hr followed by [14C]acetic acid addition measured after 2 hrs by TLC based autoradiography analysis
Method in brief: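 Exponential cultures in 7H9 with OADC exposed to increasing drug concentrations for 1 h at 37 °C with agitation, then labelled with 1 μCi/mL [14C]acetate (56 mCi/mmol) for 2 h; apolar lipids (TMM, TDM) run on TLC in chloroform/methanol/water 40:8:1; MAME and arabinogalactan-bound mycolates in petroleum ether/acetone 95:5; autoradiography.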

[12] = Permeability of the compound at 25 uM at pH 5 after 4 hrs by LC-MS based PAMPA; format: physicochemical; conditions: read-out: permeability
Method in brief: (§2)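 PAMPA: 25 μM compound in aqueous buffer at pH 7.4 or 5.0 (pH adjusted with NaOH) in donor plate, triplicate; acceptor membrane coated with GIT-0 lipid, acceptor sink buffer; 4 h at 25 ± 2 °C; donor and acceptor solutions analysed by LC-MS (UPLC).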

[13] = Permeability of the compound at 25 uM at pH 7.4 after 4 hrs by LC-MS based PAMPA; format: physicochemical; conditions: read-out: permeability; method in brief: as §2
[14] = biological target: T1, Cytochrome P450 2C8 (Homo sapiens, UniProt P10632); test: Inhibition of CYP2C8 in human liver microsomes preincubated for 5 mins followed by NADPH addition measured after 10 mins by LC-MS/MS analysis; format: ADME
T1 sequence (P10632 whole entry): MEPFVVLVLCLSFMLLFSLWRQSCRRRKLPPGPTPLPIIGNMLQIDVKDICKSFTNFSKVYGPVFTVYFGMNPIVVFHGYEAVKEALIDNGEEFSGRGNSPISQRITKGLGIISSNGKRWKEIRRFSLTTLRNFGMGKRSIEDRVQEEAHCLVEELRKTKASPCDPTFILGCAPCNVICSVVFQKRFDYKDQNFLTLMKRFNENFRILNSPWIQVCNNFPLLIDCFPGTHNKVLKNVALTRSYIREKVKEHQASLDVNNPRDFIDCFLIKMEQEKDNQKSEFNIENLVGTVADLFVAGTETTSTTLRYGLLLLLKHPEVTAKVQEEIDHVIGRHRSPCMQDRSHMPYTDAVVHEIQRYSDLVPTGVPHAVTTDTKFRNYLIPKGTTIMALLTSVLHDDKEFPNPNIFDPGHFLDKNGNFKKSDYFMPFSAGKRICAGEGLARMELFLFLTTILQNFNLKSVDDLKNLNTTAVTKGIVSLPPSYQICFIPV

[15] = biological target: Cytochrome P450 2D6 (Homo sapiens, UniProt P10635); test: Inhibition of CYP2D6 in human liver microsomes preincubated for 5 mins followed by NADPH addition measured after 10 mins by LC-MS/MS analysis; format: ADME
Chain of Cytochrome P450 2D6 (P10635 whole entry): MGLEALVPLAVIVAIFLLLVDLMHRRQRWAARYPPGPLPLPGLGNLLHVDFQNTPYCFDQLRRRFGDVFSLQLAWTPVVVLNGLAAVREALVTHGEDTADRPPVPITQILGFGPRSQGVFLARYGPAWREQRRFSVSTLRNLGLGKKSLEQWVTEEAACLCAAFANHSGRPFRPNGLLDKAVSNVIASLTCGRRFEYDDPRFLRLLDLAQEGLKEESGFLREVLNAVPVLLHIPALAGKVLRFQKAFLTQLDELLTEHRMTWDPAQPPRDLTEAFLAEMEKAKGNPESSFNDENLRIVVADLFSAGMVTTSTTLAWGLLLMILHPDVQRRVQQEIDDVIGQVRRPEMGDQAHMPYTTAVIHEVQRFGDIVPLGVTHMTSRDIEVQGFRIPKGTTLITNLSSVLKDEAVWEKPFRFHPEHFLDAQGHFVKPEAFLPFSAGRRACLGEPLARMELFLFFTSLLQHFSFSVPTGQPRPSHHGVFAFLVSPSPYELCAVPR

[16] = biological target: CYP2C19 (Homo sapiens, UniProt P33261); test: Inhibition of CYP2C19 in human liver microsomes preincubated for 5 mins followed by NADPH addition at 10 uM measured after 40 mins by LC-MS/MS analysis relative to control; format: ADME
Chain of CYP2C19 (P33261 whole entry): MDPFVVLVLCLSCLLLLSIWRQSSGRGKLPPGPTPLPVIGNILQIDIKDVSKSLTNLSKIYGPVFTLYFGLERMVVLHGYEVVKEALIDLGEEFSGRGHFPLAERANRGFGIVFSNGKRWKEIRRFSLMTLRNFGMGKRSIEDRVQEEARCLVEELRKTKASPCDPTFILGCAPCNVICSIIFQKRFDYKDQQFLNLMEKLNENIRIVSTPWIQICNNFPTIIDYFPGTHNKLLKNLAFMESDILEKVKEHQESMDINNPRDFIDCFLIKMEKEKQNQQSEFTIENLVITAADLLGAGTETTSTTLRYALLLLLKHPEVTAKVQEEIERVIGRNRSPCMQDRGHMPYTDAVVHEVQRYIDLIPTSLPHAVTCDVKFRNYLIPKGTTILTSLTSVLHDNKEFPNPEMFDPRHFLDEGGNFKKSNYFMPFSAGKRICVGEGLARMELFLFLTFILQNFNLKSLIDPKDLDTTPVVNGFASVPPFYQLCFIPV

[17] = tested on: Salmonella typhimurium; test: Mutagenicity in Salmonella typhimurium TA98 in presence of rat liver S9 fraction assessed as increase in revertant colonies at 0.24 to 500 ug/well after 72 hrs by Ames test relative to control; format: toxicity; conditions: salmonella enterica subsp. enterica serovar typhimurium, s9, 72 h
Method in brief: (§3)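 Reverse mutation at histidine locus in S. typhimurium TA98 (frameshift) and TA100 (base-pair substitution), with and without S9; 0.24−500 μg/well; 37 ± 2 °C for 72 h, triplicates; DMSO vehicle; sodium azide, 2-nitrofluorene, 2-aminoanthracene positive controls; positive if revertants rise ≥2-fold over negative control dose-dependently.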

[18] = tested on: Salmonella typhimurium; test: Mutagenicity in Salmonella typhimurium TA98 assessed as increase in revertant colonies at 0.24 to 500 ug/well after 72 hrs by Ames test relative to control; format: toxicity; conditions: salmonella enterica subsp. enterica serovar typhimurium; method in brief: as §3
[19] = tested on: Salmonella typhimurium; test: Mutagenicity in Salmonella typhimurium TA100 assessed as increase in revertant colonies at 0.24 to 500 ug/well after 72 hrs by Ames test relative to control; format: toxicity; conditions: salmonella enterica subsp. enterica serovar typhimurium; method in brief: as §3

O=C(NC1CCCCCC1)c1cc2c(Cl)cc(Cl)cc2[nH]1
IC50 [1]: 8 to 16 µg/mL (≈ 24.6 to 49.2 µM) | MIC [2]: 0.125 µg/mL (≈ 0.384 µM) | MIC [3]: 0.125 µg/mL (≈ 0.384 µM) | MIC [4]: 0.125 µg/mL (≈ 0.384 µM) | MIC [5]: 0.125 µg/mL (≈ 0.384 µM) | MIC [6]: 0.125 µg/mL (≈ 0.384 µM) | MIC [7]: 0.25 µg/mL (≈ 0.769 µM) | MIC [8]: 0.125 µg/mL (≈ 0.384 µM) | Activity [9]: Active | Activity [10]: Active | inhibition [11]: Active | Papp at 4 h, 25 µM [12]: 0.3 ×10⁻⁶ cm/s | Papp at 4 h, 25 µM [13]: 0.2 ×10⁻⁶ cm/s | IC50 [14]: ≤ 20 µM | IC50 [15]: ≤ 20 µM | inhibition at 40 min, 10 µM [16]: 4% | fold change (FC) [17]: < 2 | fold change (FC) [18]: < 2 | fold change (FC) [19]: < 2
